Test results taken from BindingDB's records for doi:10.1021/jm9013482 (Harvard Medical School, 2010).

Target: Delta-type opioid receptor (Homo sapiens, UniProt P41143)
Assay: Displacement of [3H]naltrindole from human delta opioid receptor expressed in CHO cells
Procedure, shortened: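 CHO cells stably expressing a single human opioid receptor were grown in DMEM with 10% FBS and penicillin/streptomycin at 37 °C in 5% CO2. Their membranes were incubated with radioligand and 12 concentrations of test compound at 25 °C in 50 mM Tris-HCl, pH 7.5.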

Sequence of Delta-type opioid receptor (P41143 whole entry): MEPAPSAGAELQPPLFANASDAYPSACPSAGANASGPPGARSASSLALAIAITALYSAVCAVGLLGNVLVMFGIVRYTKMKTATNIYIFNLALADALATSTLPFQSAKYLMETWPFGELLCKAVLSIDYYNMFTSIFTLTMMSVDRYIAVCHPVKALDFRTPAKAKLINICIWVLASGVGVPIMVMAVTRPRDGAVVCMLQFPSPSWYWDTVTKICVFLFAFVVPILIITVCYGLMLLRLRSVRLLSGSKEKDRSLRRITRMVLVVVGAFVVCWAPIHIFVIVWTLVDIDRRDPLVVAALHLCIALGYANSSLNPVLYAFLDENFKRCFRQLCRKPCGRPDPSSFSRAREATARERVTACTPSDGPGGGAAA

Question: How did the Ki turn out when O=C(CCCCC(=O)NCc1cc2c(cc1O)[C@@]13CCCC[C@H]1[C@@H](C2)N(CC1CCC1)CC3)NCc1cc2c(cc1O)[C@@]13CCCC[C@H]1[C@@H](C2)N(CC1CCC1)CC3 [Hexanedioic Acid Bis(17-N-cyclobutylmethyl-3-hydroxymorphinan-2-methyl)amide] was run?
Answer: 630 nM
